Assay outcomes as filed in PubChem.
Most compounds without a hit are left out; they make up all but 2.6% or so of the library.
Cl transport mod: KCC2 (human) Cl- transport modulation; Q9H2X9; KCC2 cells, thallium flux FluoZin-2 fluorescence; B-score of Tl+ flux slope (higher = more flux/activation; lower = inhibition) at 10 µM; hit rate 2.2% among 190,000; AID 1456;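 active = thallium flux slope and its plate-corrected score both differing from the plate sample mean at a set confidence after two filtering rounds, in either direction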;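 also: slope of fluorescence scaled to starting intensity during 10 to 20 s after thallium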
CHT block: inhibitors of human choline transporter CHT; CHT-expressing cells, membrane potential dye, choline response; hits give low values; B-score at 10 µM; hit rate 0.86% among 310,000;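 active = B-score over 3 SD under the library average, and starting fluorescence ratio not unusually high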;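 also: choline stimulus applied at its EC90 after an EC20 pre-addition; B-score computed on integrated fluorescence ratio after choline addition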
CHT PAM: allosterically activates the human high affinity choline transporter; AID 488977; B-score at 10 µM; hit rate 0.49% among 310,000; CHT-expressing cells, membrane potential dye, choline EC20; hits give high values; LV-AA mutant CHT in HEK293 cells;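 active = initial fluorescence not abnormally high and integrated response B-score, plate-corrected, over 3 SD above library mean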
Rad51 HR inh: blocks human Rad51 in homologous recombination; Q06609; hRad51 DNA strand exchange, fluorescence dequenching; inhibition, % at 10 µM; hit rate 0.085% among 200,000; AID 1385;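 active = inhibition above 40% at the single screening dose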
Target sequence (Q06609 whole entry, looked up): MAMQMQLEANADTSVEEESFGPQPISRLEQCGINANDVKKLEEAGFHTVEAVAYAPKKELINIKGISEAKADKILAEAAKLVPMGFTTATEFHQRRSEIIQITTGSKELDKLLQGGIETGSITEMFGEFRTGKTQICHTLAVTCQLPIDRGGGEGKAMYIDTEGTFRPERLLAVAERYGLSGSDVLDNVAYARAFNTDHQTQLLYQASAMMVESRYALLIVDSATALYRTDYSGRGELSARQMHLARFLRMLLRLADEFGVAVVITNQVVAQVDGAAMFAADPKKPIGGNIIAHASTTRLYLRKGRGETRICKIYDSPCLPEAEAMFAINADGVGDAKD
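System: human Rad51 nucleoprotein filaments preassembled on unlabelled ssDNA. Reagent: labelled 47-mer dsDNA for strand exchange. Schedule: 30-min compound preincubation and 15-min exchange, both room temperature. Measured by: FRET fluorescence dequenching, excitation 485 nm, emission 520 nm. Read-out: Fluorescence-based percent inhibition, control- and blank-normalised. Benchmarks: plate controls and plate blanks.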
CHT act confirm: human CHT activation, confirmatory screen; shares compounds with CHT PAM; CHT-expressing cells, membrane potential dye fluorescence (FDSS); % of choline EC20–EC90 response window; HEK293 expressing CHT LV-AA mutant; choline added at its EC20; activation, % at 10 µM; hit rate 91% among 2,500; AID 504833;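 active = primary screen active, with duplicate mean activation above negative control mean plus 3 SD, cut at about 11% in these data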
HEK293 MP dye: activity in parental HEK293 cells lacking CHT | AID 623908 | ratio readout change at 10 µM, hits read low | shares compounds with CHT PAM | hit rate 62% among 2,500 | membrane potential dye fluorescence (FDSS); measured after EC20 choline addition;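 active = duplicate-averaged ratio beyond 3 SD from buffer wells, up or down, though filed actives are nearly all decreases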
Hits are given with their value; - = inactive; . = not tested or not shown.

SMILES | Cl transport mod | CHT block | CHT PAM | Rad51 HR inh | CHT act confirm | HEK293 MP dye
c1ccc(CN2CCN(c3nc(N4CCOCC4)c4ccccc4n3)CC2)cc1 | . | - | - | - | . | .
COc1cccc(C(=O)NCC(c2cccs2)N2CCc3ccccc32)c1 (stereo unspecified) | . | - | 6.4 | . | 25 | -
O=C(CCC1CCCCC1)NCCN1C2=NC[C@@H](Cc3ccccc3)N2C[C@H]1Cc1ccc(O)cc1 | - | - | 13 | - | 37 | -
CCOC(=O)C1CCN(c2nc(C)nc3c2oc2ccccc23)CC1 | . | - | 8 | - | - | -
O=C(NN1C(=O)/C(=C/c2ccc(O)c(O)c2)SC1=S)c1ccccc1 | . | - | - | . | . | .
COc1cc2c(cc1OC)C(C)=NCC2 | - | - | 13.7 | - | 60.0 | -67.6
COc1cccc(CN2CCC(N(CCc3ccccc3)Cc3ccccc3)CC2)c1OC | - | - | 10 | - | 33.9 | -
COc1ccc(C[C@H]2CN3C(=NC[C@@H]3C)N2CCNC(=O)CCC2CCCCC2)cc1 | - | - | - | - | - | -
CCOC(=O)C(C)On1c(-c2ccccc2)nc2ccc([N+](=O)[O-])cc21 (stereo unspecified) | - | - | - | - | 16 | -20
CCCCN(C)C(=O)Cn1ncc2c3ccccc3n(CCC)c2c1=O | . | - | - | . | . | .
Cc1c(C2Nc3ccccc3NC3=C2C(=O)CC(C)(C)C3)cnn1C (stereo unspecified) | - | - | - | - | . | .
COc1ccc(CCNC(=O)C2CC3Cn4c(nc5cc6ccccc6cc54)C3N2C)cc1 (stereo unspecified) | - | - | - | - | . | .
O=C(CSc1ncnc2scc(-c3ccccc3)c12)N1CCN(c2ccccc2F)CC1 | - | - | - | . | 42 | -
CC(=O)N1CCN(c2ccnc3cc(Cl)ccc23)CC1 | - | - | 8.6 | - | 65 | -67
COc1ccc(C(=O)CSc2nnc(CNC(=O)c3ccco3)n2C)cc1 | - | - | 6.6 | - | 69 | -51
Cn1c(=S)c2[nH]c(SCCN3CCCC3)nc2n(C)c1=O | . | - | - | - | . | .
CCCCN(CCCNC(=O)c1ccc(CS(=O)(=O)c2c(Cl)cccc2Cl)o1)Cc1ccccc1 | . | - | - | . | 44 | -42
Cc1ccc2ccc[n+](Cc3ccccc3)c2c1 | . | - | 7.86 | . | 89.6 | -81.4
Cc1cc(C)cc(OCC(=O)OCC(=O)Nc2c(C)n(C)n(-c3ccccc3)c2=O)c1 | - | - | - | - | . | .
CC1(C(=O)c2ccccc2)C2c3c(ccc4ccccc34)OC(=O)C21C(=O)N1CCOCC1 (stereo unspecified) | - | - | 7.32 | - | 15.8 | -
CC(=O)Nc1ccc(/C=C/c2noc(-c3ccccc3O)n2)cc1 | . | - | - | . | . | .
Cc1cc(=O)n2[nH]c(N)c(N=Nc3ccccc3)c2n1 | - | - | - | - | . | .
CC(=O)N1c2ccc(S(=O)(=O)NCCc3ccc(S(N)(=O)=O)cc3)cc2CC1C (stereo unspecified) | . | - | - | . | . | .
O=C1CN(C(=O)C2CCC(=O)N(CCc3ccc(Cl)cc3)C2)CCN1 (stereo unspecified) | . | - | - | . | . | .
Cc1ccc(F)cc1NC(=O)N1CCN(c2ccnc3cc(Cl)ccc23)CC1 | - | - | - | - | . | .
SMILES | Cl transport mod | CHT block | CHT PAM | Rad51 HR inh | CHT act confirm | HEK293 MP dye
O=C(NCC(c1ccco1)N1CCc2ccccc2C1)c1cccc(F)c1 (stereo unspecified) | . | - | - | . | 11 | -
Cc1ccccc1Nc1nc(N)c2ccccc2n1 | - | - | 6.8 | - | 11 | -44
COc1cccc(COC(=O)C2CC(=O)N(Cc3ccco3)C2)c1OC (stereo unspecified) | . | - | - | . | . | .
COc1cc(OC)c2ccc(=O)oc2c1C(CC(=O)N1CCN(c2ccccc2)CC1)c1ccc2c(c1)OCO2 (stereo unspecified) | - | - | - | - | 33 | -
N#C/C(=C/c1ccc(C(=O)O)cc1)C(=O)Nc1ccccc1 | - | - | - | - | . | .
Cc1cccn2c(=O)c(/C=C(\C#N)C(=O)NC3CCS(=O)(=O)C3)c(N3CCC(C)CC3)nc12 (stereo unspecified) | - | - | - | . | . | .
CC(=O)CCCCn1c(=O)c2c(ncn2C)n(C)c1=O | - | - | - | - | . | .
Cc1nn(CCCC(=O)NCc2ccccc2)c(=O)c2nccn12 | . | - | - | . | . | .
O=C1c2cc(S(=O)(=O)NCCO)ccc2-c2ccc(S(=O)(=O)NCCO)cc21 | - | - | - | - | 41.0 | -35
COc1cccc(CN2CCN(Cc3cccc(Oc4ccccc4)c3)CC2)c1OC | . | - | - | . | . | .
COc1ccc2c(c1)c1ncn(CCCN3CCOCC3)c(=O)c1n2C | - | - | - | - | 44 | -39
CCOC(=O)C1CCCN(c2c(NCCN(CC)c3ccccc3)c(=O)c2=O)C1 (stereo unspecified) | - | - | - | - | . | .
O=C(/C=C/c1cc[n+](CC(=O)c2ccc3cccc4c3c2CC4)cc1)c1ccc2cccc3c2c1CC3 | - | - | - | - | . | .
CCN(CC)C(=O)c1cccc(NC(=O)CC23CC4CC(CC(C4)C2)C3)c1 | . | - | - | . | . | .
O=C1c2cnc3ncnn3c2CC2c3ccccc3CCN12 (stereo unspecified) | . | - | - | - | 21 | -27
Cc1ccc(C(=O)c2c3ccc([N+](=O)[O-])cc3[n+]([O-])n2CCC(N)=O)cc1 | . | - | - | . | . | .
Cc1cc(N2CCCC2)nc2ccc(NC(=S)NC(C)C)cc12 | - | - | - | - | 21 | -51
COc1ccc(Cc2nnc(SCC(=O)Nc3ncc(C)s3)o2)cc1 | . | - | - | - | . | .
CCn1cc(C(=O)OCC(=O)Nc2ccc(C(C)C)cc2)c(=O)c2ccc(C)nc21 | - | - | - | - | . | .
CC(NC(=O)COC(=O)Cc1ccsc1)c1ccccc1 (stereo unspecified) | - | - | 6.4 | - | - | -
CCC(C)(C)n1nnnc1C(C(C)C)N1CCSCC1 (stereo unspecified) | . | - | - | - | - | -
CCCN(CC(=O)Nc1ccccc1Br)CC(=O)Nc1ccc(F)c(F)c1F | - | - | - | - | 18 | -
Cc1cccc(-c2sc(Nc3ccccc3)n[n+]2-c2ccc(F)cc2)c1 | . | - | 8.9 | . | 52 | -
CCCNC(=O)c1cc(Cl)c(NC(=O)C2=CSCCO2)cc1OC | . | - | - | . | . | .
COc1ccccc1NC(=O)Cc1ccc(-c2ccccc2)cc1 | . | - | - | . | . | .
Cc1ccccc1Nc1nc(N)nc(-c2oc3ccccc3c2C)n1 | - | - | - | - | . | .
CCSc1nnc(NC(=O)c2nc3nc(C)cc(C)n3n2)s1 | - | - | 6.3 | - | 48 | -41
COc1cccc(-c2nc(NCC3CCCO3)c3ccccc3n2)c1O (stereo unspecified) | - | - | - | - | . | .
